Test results reported in ChEMBL document CHEMBL1799920, “Total synthesis and pharmacological characterization of solomonsterol A, a potent marine pregnane-X-receptor agonist endowed with anti-inflammatory activity” (J Med Chem, 2011).
Active and inactive are the calls of the source.

What was measured:
Mus musculus [1] = test: Antiinflammatory activity against trinitrobenzenesulfonic acid-induced colitis in human PXR expressing transgenic C57/BL6 mouse assessed as decrease in edema of colon at 10 mg/kg, ip administered on day 1 after TNBS challenge measured after 5 days; type: functional, organism-based; parameters: dose 10 mg/kg; details: C57Bl/6
Procedure, shortened: (§1)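 Therapeutic protocol in male hPXR mice. Colitis was induced with intrarectal TNBS 0.5 mg/mouse in 50% ethanol after a 16 h fast and light ketamine/xylazine anaesthesia. Drug at 10 mg/kg was given once daily from day 1 after TNBS. Mice were sacrificed 5 days after TNBS; n = 4–6 per group.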

THP-1 = test: Inhibition of NF-kappaB p65 DNA binding activity in LPS-stimulated human THP1 cells at 10 uM after 3 hrs by electrophoretic mobility shift assay; type: cell-based
Procedure, shortened: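 THP-1 cells were pretreated with compound (10 μM) or vehicle for 3 h, then LPS 1 μg/mL was added for 20 h. Nuclear extracts were incubated with biotinylated NF-κB probe for 20 min at room temperature, run on a 6% native gel and detected by chemiluminescence. Specificity was checked by cold-probe competition and p65 antibody supershift. Three independent experiments.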

Mus musculus [2] = test: Antiinflammatory activity against trinitrobenzenesulfonic acid-induced colitis in human PXR expressing transgenic C57/BL6 mouse assessed as decrease in thickness of colon at 10 mg/kg, ip administered on day 1 after TNBS challenge measured after 5 days; type: functional, organism-based; parameters: dose 10 mg/kg; details: C57Bl/6; procedure, shortened: as §1
Mus musculus [3] = test: Antiinflammatory activity against trinitrobenzenesulfonic acid-induced colitis in human PXR expressing transgenic C57/BL6 mouse assessed as decrease in appearance of submucosal edema in colon at 10 mg/kg, ip qd administered 3 days before TNBS challenge measured after 7 days by haematoxylin/eosin staining; type: functional, organism-based; parameters: dose 10 mg/kg; details: C57Bl/6
Procedure, shortened: (§2)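 Male hPXR mice (human PXR on mouse PXR-null background). Fasted 16 h and lightly anaesthetised with ketamine/xylazine, then given TNBS 0.5 mg/mouse in 50% ethanol intrarectally in 150 μL. Drug was dissolved in DMSO, diluted in 1% methylcellulose and given i.p. once daily for 3 days before TNBS. Vehicle controls received methylcellulose. Mice were sacrificed 4 days after TNBS; n = 6–7 per group.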

Mus musculus [4] = test: Antiinflammatory activity against trinitrobenzenesulfonic acid-induced colitis in human PXR expressing transgenic C57/BL6 mouse assessed as decrease in MIP-1alpha protein level in colon at 10 mg/kg, ip qd after 5 days; type: functional, organism-based; parameters: dose 10 mg/kg; details: C57Bl/6
Mus musculus [5] = test: Antiinflammatory activity against trinitrobenzenesulfonic acid-induced colitis in human PXR expressing transgenic C57/BL6 mouse assessed as decrease in edema of colon at 10 mg/kg, ip qd administered 3 days before TNBS challenge measured after 7 days; type: functional, organism-based; parameters: dose 10 mg/kg; details: C57Bl/6; procedure, shortened: as §2
Mus musculus [6] = test: Antiinflammatory activity against trinitrobenzenesulfonic acid-induced colitis in human PXR expressing transgenic C57/BL6 mouse assessed as increase in TGF-beta1 protein level in colon at 10 mg/kg, ip qd after 5 days; details: C57Bl/6
Mus musculus [7] = test: Antiinflammatory activity against trinitrobenzenesulfonic acid-induced colitis in human PXR expressing transgenic C57/BL6 mouse assessed as decrease in evidence of mucosal hemorrhage in colon at 10 mg/kg, ip qd administered 3 days before TNBS challenge measured after 7 days; type: functional, organism-based; parameters: dose 10 mg/kg; details: C57Bl/6; procedure, shortened: as §2
Mus musculus [8] = test: Antiinflammatory activity against trinitrobenzenesulfonic acid-induced colitis in human PXR expressing transgenic C57/BL6 mouse assessed as decrease in microscopic colon damage at 10 mg/kg, ip qd administered 3 days before TNBS challenge measured after 7 days; type: functional, organism-based; parameters: dose 10 mg/kg; details: C57Bl/6; procedure, shortened: as §2
Mus musculus [9] = test: Antiinflammatory activity against trinitrobenzenesulfonic acid-induced colitis in human PXR expressing transgenic C57/BL6 mouse assessed as decrease in leukocyte infiltration in colon at 10 mg/kg, ip administered on day 1 after TNBS challenge measured after 5 days by microscopically; type: functional, organism-based; parameters: dose 10 mg/kg; details: C57Bl/6; procedure, shortened: as §1
Mus musculus [10] = test: Antiinflammatory activity against trinitrobenzenesulfonic acid-induced colitis in human PXR expressing transgenic C57/BL6 mouse assessed as decrease in TNF-alpha protein level in colon at 10 mg/kg, ip qd after 5 days by ELISA; type: functional, organism-based; parameters: dose 10 mg/kg; details: C57Bl/6; procedure, shortened: as §2

Measured: Activity

C[C@H](CCCOS(=O)(=O)O)[C@H]1CC[C@H]2[C@@H]3CC[C@H]4C[C@H](OS(=O)(=O)O)[C@@H](OS(=O)(=O)O)C[C@]4(C)[C@H]3CC[C@]12C [SOLOMONSTEROL A]
active: all assays above
